Measured values as given in paper PMC10692386 (Acta Pharmaceutica Sinica. B, 2023).
Values after ≈ are worked out from the molar mass of the structure shown.

Assays:
CYP2D6 = CYP2D6 (Homo sapiens, UniProt P10635); experiment: Cytochrome P450 inhibition assay, CYP2D6; format: in vitro ADME
HIV-1 mutant E138K = experiment: Anti-HIV-1 efficacy against mutant E138K in MT-4 cells; format: cell-based; settings: Human immunodeficiency virus 1, MT4, read-out: EC50 E138K
How it was run: (§1)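 MT-4 cells were infected with HIV-1 RT mutant strains. EC50 was the concentration giving 50% protection against viral cytopathicity, averaged from at least three independent experiments. Cytotoxicity in mock-infected cultures was read by MTT.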

HIV-1 mutant Y181C = experiment: Anti-HIV-1 efficacy against mutant Y181C in MT-4 cells; format: cell-based; settings: Human immunodeficiency virus 1, MT4, read-out: EC50 Y181C
How it was run: as §1

CYP2C19 = CYP2C19 (Homo sapiens, UniProt P33261); experiment: biochemical
CYP2C19, sequence (P33261 whole entry): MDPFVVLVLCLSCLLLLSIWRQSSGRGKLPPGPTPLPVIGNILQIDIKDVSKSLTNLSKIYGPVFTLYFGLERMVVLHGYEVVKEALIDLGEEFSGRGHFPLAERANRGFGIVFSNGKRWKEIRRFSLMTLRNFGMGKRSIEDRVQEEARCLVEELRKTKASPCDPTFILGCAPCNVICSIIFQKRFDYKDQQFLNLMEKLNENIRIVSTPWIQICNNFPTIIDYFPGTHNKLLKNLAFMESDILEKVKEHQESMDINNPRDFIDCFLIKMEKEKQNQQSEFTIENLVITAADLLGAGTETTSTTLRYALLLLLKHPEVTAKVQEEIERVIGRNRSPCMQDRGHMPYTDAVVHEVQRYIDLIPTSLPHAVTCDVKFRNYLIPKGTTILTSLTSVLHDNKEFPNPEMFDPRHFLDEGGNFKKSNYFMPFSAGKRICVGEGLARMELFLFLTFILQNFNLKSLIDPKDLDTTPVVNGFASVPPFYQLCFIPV

HIV-1 mutant L100I = experiment: Anti-HIV-1 efficacy against mutant L100I in MT-4 cells; format: cell-based; settings: Human immunodeficiency virus 1, MT4, read-out: EC50 L100I
How it was run: as §1

[1] = Cytotoxicity in mock-infected MT-4 cell cultures; format: cell-based; settings: human, mock-infected MT-4 cells
WT HIV-1 RT = WT HIV-1 RT (Human immunodeficiency virus type 1 group M subtype B, UniProt P03366); experiment: Inhibition of WT HIV-1 RT; format: biochemical
HIV-1 mutant Y188L = experiment: Anti-HIV-1 efficacy against mutant Y188L in MT-4 cells; format: cell-based; settings: Human immunodeficiency virus 1, MT4, read-out: EC50 Y188L
How it was run: as §1

Acute toxicity assay = format: in vivo, ICR mice; settings: single intragastric administration of 1.2 g/kg
How it was run: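 ICR mice, 24–28 g, aged 5–6 weeks (4 male, 4 female), were randomised into 4 groups. Test compound was given as a single intragastric dose. Body weight, behaviour and coat colour were followed for 14 days. Mice were then euthanised, and kidney, lung, spleen, liver, heart and brain were HE-stained for histology.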

Aqueous solubility = format: physicochemical
CYP1A2 = biological target: T1, CYP1A2 (Homo sapiens, UniProt P05177); experiment: Cytochrome P450 inhibition assay, CYP1A2; format: in vitro ADME
T1 sequence (P05177 1-516): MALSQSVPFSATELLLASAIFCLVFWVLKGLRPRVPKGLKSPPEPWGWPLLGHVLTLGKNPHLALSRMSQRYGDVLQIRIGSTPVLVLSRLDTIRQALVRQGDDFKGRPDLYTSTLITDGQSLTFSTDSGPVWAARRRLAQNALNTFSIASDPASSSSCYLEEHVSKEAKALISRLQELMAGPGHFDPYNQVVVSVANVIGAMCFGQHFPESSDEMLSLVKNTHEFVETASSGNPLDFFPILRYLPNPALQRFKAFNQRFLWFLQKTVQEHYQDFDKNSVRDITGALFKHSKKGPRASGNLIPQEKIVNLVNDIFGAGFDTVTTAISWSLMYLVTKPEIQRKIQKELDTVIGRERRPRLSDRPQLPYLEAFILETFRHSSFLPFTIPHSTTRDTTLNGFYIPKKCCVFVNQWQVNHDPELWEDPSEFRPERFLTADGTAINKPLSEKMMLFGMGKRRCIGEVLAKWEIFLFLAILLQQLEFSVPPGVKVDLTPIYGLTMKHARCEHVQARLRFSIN

[2] = test system: K103N, L100I, E138K, Y181C, and K103N + Y181C; experiment: Anti-HIV-1 efficacy against mutant panel; format: cell-based; settings: Human immunodeficiency virus 1, read-out: EC50 value range
How it was run: as §1

CYP3A4 = CYP3A4 (Homo sapiens, UniProt P08684); experiment: Cytochrome P450 inhibition assay, CYP3A4; format: in vitro ADME
CYP3A4, sequence (P08684 whole entry): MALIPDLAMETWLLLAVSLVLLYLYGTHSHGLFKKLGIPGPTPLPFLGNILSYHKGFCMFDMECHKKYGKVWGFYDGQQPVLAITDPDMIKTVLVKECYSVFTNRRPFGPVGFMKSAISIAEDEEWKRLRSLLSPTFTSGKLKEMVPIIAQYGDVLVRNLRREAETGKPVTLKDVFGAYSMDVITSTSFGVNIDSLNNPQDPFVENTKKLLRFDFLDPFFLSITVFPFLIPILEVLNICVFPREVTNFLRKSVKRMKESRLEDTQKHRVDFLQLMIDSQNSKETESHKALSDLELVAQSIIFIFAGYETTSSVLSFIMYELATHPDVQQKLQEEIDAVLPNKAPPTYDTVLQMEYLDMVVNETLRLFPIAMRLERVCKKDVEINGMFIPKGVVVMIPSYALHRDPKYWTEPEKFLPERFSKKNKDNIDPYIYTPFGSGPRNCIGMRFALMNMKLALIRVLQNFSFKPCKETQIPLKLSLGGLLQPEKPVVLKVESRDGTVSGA

hERG potassium channels = hERG potassium channels (Homo sapiens, UniProt Q12809); experiment: hERG channel Qpatch assay in CHO-hERG cells; format: cell-based
hERG potassium channels, sequence (Q12809 whole entry): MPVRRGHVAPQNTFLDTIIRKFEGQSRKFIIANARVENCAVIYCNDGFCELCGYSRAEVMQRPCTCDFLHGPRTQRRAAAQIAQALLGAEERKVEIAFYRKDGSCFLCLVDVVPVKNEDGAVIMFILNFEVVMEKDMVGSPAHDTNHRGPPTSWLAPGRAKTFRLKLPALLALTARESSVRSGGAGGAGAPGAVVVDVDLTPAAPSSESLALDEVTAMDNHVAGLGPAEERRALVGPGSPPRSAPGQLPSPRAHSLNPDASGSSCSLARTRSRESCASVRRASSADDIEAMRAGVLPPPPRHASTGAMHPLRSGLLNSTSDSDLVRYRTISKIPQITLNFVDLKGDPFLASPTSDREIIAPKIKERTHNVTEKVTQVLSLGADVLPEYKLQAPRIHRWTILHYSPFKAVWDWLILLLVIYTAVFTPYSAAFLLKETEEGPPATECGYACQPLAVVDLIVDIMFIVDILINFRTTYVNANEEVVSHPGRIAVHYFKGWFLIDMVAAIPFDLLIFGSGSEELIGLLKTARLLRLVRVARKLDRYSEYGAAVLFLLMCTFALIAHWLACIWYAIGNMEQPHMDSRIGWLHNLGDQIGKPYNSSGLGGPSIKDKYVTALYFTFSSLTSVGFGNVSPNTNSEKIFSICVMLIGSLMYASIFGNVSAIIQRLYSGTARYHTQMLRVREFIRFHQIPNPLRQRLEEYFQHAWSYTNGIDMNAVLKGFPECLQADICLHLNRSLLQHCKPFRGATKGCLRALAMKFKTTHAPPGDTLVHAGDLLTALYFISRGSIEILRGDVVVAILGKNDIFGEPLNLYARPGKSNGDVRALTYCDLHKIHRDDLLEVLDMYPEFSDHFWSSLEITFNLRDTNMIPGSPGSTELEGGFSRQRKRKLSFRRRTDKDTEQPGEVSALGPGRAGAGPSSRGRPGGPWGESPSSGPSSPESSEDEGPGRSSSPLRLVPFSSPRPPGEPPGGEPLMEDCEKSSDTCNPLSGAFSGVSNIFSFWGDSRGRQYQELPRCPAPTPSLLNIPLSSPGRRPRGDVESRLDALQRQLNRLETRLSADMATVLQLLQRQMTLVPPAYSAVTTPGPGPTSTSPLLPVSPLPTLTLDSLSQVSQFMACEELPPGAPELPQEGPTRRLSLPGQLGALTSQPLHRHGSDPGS

WT HIV-1 = experiment: Anti-HIV-1 activity in MT-4 cells infected with HIV-1; format: cell-based; settings: for EC50: Human immunodeficiency virus 1, MT4; for SI: selectivity index, the ratio of CC50/EC50, WT HIV-1
HIV-1 mutant K103N = experiment: Anti-HIV-1 efficacy against mutant K103N in MT-4 cells; format: cell-based; settings: Human immunodeficiency virus 1, MT4, read-out: EC50 K103N
How it was run: as §1

[3] = PK study in Sprague-Dawley rats; format: in vivo; settings: rat, plasma
How it was run: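 Six SD rats, 180–220 g, were fasted 12 h and randomised into an intravenous arm (1 mg/kg) and an intragastric arm. Blood was drawn from pre-dose to 720 min into heparin, and plasma was stored at −80 °C. Plasma was precipitated with acetonitrile, dried under nitrogen, reconstituted and assayed by HPLC-MS/MS. PK parameters and bioavailability came from concentration–time data.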

[4] = test system: HIV-1 mutant K103N + Y181C; experiment: Anti-HIV-1 efficacy against mutant K103N + Y181C in MT-4 cells; format: cell-based; settings: Human immunodeficiency virus 1, MT4, read-out: EC50 K103N + Y181C
How it was run: as §1

CYP2C9 = CYP2C9 (Homo sapiens, UniProt P11712); experiment: Cytochrome P450 inhibition assay, CYP2C9; format: in vitro ADME
CYP2C9, sequence (P11712 whole entry): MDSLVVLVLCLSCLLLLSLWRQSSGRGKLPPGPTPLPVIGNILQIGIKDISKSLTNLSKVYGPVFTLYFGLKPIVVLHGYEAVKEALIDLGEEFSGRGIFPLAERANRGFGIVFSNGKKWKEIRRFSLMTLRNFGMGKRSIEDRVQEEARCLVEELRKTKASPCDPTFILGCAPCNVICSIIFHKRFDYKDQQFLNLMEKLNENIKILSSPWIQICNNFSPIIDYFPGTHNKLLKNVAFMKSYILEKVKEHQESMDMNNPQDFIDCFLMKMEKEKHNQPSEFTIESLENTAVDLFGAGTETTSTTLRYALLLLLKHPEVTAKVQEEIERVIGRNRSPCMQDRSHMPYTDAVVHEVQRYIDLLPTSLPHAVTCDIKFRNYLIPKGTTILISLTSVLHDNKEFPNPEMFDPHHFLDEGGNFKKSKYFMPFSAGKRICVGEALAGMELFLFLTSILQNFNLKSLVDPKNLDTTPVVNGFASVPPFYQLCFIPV

CYP2D6, sequence (P10635 whole entry): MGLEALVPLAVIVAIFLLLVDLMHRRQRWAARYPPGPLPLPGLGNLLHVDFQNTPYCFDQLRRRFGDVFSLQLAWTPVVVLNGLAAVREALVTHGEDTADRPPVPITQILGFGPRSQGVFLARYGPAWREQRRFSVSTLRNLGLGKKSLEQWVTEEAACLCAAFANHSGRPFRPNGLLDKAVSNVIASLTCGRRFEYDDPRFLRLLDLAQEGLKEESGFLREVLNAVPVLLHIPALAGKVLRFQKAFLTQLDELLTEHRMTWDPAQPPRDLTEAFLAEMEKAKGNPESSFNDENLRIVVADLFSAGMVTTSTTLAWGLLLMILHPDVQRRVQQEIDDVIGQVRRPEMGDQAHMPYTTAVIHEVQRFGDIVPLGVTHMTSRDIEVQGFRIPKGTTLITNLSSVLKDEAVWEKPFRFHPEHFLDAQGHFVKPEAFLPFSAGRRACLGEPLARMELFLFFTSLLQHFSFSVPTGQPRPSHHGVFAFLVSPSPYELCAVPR

Work on `Cn1c(Cn2ccc(C(F)(F)F)c(Oc3cccc4cnccc34)c2=O)n[nH]c1=O` [7w] yielded an IC50 (CYP2D6) greater than 50000 nM, an EC50 (HIV-1 mutant E138K) of 49 ± 13 nM and an EC50 (HIV-1 mutant Y181C) of 50 ± 11 nM. It also gave an IC50 (CYP2C19) of 26800 nM, an EC50 (HIV-1 mutant L100I) of 38 ± 17 nM and a CC50 [1] of 274000 ± 10600 nM. The IC50 (WT HIV-1 RT) was 120 ± 7 nM, the EC50 (HIV-1 mutant Y188L) was 5350 ± 2150 nM and the “Pathological damage of six main organs (HE staining)” value (Acute toxicity assay; after 14 days) was “no obvious pathological damage”. The Behavior and weight (Acute toxicity assay; observed 14 days) was “normal behavior and weight”, the Mortality (Acute toxicity assay; observed 14 days) was “did not result in any fatalities” and the solubility (Aqueous solubility; pH 2, aqueous buffer) was 4470 µg/mL (≈ 10700 µM). For the same molecule, the solubility (Aqueous solubility; pH 7, aqueous buffer) was 38 µg/mL (≈ 91.1 µM), the solubility (Aqueous solubility; pH 7.4, aqueous buffer) was 53 µg/mL (≈ 127 µM) and the IC50 (CYP1A2) was greater than 50000 nM. For the same molecule, the EC50 [2] was 35 to 140 nM, the IC50 (CYP3A4) was greater than 50000 nM and the IC50 (hERG potassium channels) was greater than 40000 nM. The EC50 (WT HIV-1) was 22 ± 10 nM, the SI (WT HIV-1) was 12,497.73 and the EC50 (HIV-1 mutant K103N) was 71 ± 19 nM. For the same molecule, the Cmax ([3]; iv, 1 mg/kg) was 456 ± 51.1 ng/mL, the Tmax ([3]; iv, 1 mg/kg) was 4.98 min and the half-life ([3]; iv, 1 mg/kg) was 17.4 ± 12.6 min. The AUC ([3]; iv, 1 mg/kg, AUC0‒t, 1.0 mg/kg (i.v.)) was 229 ± 45.3 ng·h/mL, the AUC ([3]; iv, 1 mg/kg, AUC0‒∞, 1.0 mg/kg (i.v.)) was 230 ± 46 ng·h/mL and the MRT ([3]; iv, 1 mg/kg, MRT0‒t, 1.0 mg/kg (i.v.)) was 21.1 ± 2.5 min. The MRT ([3]; iv, 1 mg/kg, MRT0‒∞, 1.0 mg/kg (i.v.)) was 22 ± 28 min, the Cmax ([3]; po, 5 mg/kg) was 2888 ± 9.71 ng/mL and the Tmax ([3]; po, 5 mg/kg) was 25 ± 8.64 min. For the same molecule, the bioavailability ([3]; po, 5 mg/kg) was 27.1 ± 0.0219%, the half-life ([3]; po, 5 mg/kg) was 107 ± 17.4 min and the AUC ([3]; po, 5 mg/kg, AUC0‒t, 5.0 mg/kg (p.o.)) was 304 ± 24.5 ng·h/mL. For the same molecule, the AUC ([3]; po, 5 mg/kg, AUC0‒∞, 5.0 mg/kg (p.o.)) was 312 ± 25.3 ng·h/mL, the MRT ([3]; po, 5 mg/kg, MRT0‒t, 5.0 mg/kg (p.o.)) was 70.2 ± 9.18 min and the MRT ([3]; po, 5 mg/kg, MRT0‒∞, 5.0 mg/kg (p.o.)) was 85.2 ± 8.4 min. The EC50 [4] was 140 ± 90 nM and the IC50 (CYP2C9) was 19600 nM.

`Cn1c(Cn2ccc(C(F)(F)F)c(Oc3cccc4ccncc34)c2=O)n[nH]c1=O` [7x] gave a CC50 [1] greater than 299000 nM, an EC50 (WT HIV-1) of 1230 ± 280 nM and an SI (WT HIV-1) greater than 244.

For `Cn1c(Cn2ccc(C(F)(F)F)c(Oc3cccc4nccnc34)c2=O)n[nH]c1=O` [7y], the CC50 [1] was 220000 ± 35500 nM, the EC50 (WT HIV-1) was 8070 ± 1410 nM and the SI (WT HIV-1) was 27.30.

Molecule `Cc1cc(Oc2c(C(F)(F)F)ccn(Cc3n[nH]c(=O)n3C)c2=O)c2ccccc2n1` [7z] has a CC50 [1] of 233000 ± 32100 nM, an EC50 (WT HIV-1) greater than 233000 nM and an SI (WT HIV-1) of less than 1.

In the case of `Cn1c(Cn2ccc(C(F)(F)F)c(Oc3cc(Cl)cc(C#N)c3)c2=O)n[nH]c1=O` [DOR, doravirine, reference compound], the EC50 (HIV-1 mutant E138K) is reported as 7.5 ± 2.6 nM, the EC50 (HIV-1 mutant Y181C) is reported as 25 ± 2.3 nM and the EC50 (HIV-1 mutant L100I) is reported as 6.6 ± 1.7 nM. The CC50 [1] was 293240 ± 170 nM, the IC50 (WT HIV-1 RT) was 44 ± 5 nM and the EC50 (HIV-1 mutant Y188L) was 500 ± 150 nM. It also gave an EC50 (WT HIV-1) of 13 ± 4 nM, an EC50 (HIV-1 mutant K103N) of 42 ± 1.3 nM and an EC50 [4] of 142 ± 57 nM.

For `COc1ccc2c(c1)[C@]13CCCC[C@@H]1[C@H](C2)N(C)CC3` [Dextromethorphan, reference compound], the IC50 (CYP2D6) was 48.2 nM.

With `Cc1cc(C#N)cc(C)c1Oc1nc(Nc2ccc(C#N)cc2)nc(N)c1Br` [ETR, etravirine, reference compound] the EC50 (HIV-1 mutant E138K) was 6 ± 1 nM, the EC50 (HIV-1 mutant Y181C) was 19 ± 9 nM and the EC50 (HIV-1 mutant L100I) was 6 ± 4 nM. The CC50 [1] was greater than 4600 nM, the EC50 (HIV-1 mutant Y188L) was 18 ± 8 nM and the EC50 (WT HIV-1) was 2.9 ± 2 nM. It also gave an SI (WT HIV-1) greater than 1600, an EC50 (HIV-1 mutant K103N) of 2 nM and an EC50 [4] of 31 ± 9 nM.
